Assay [1] relates to Mycobacterium tuberculosis. As to the kind of experiment: Antimicrobial activity against Mycobacterium tuberculosis deltacydKO mutant under GAST/Fe medium assessed as growth inhibition after 14 days by alamar blue assay. Type of assay: functional. The method, boiled down: (§1)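 Broth microdilution in GAST/Fe medium against fully virulent Mtb H37RvMa or its derived strains (cytochrome bd oxidase deletion ΔcydKO; qcrB Ala317Thr point mutant). Plates were incubated 14 days, growth was read by Alamar Blue, and MIC90 was taken as the potency value.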

The subject of assay [2] is Mycobacterium tuberculosis. In words: Antimicrobial activity against Mycobacterium tuberculosis deltacydKO/A317T mutant under GAST/Fe medium assessed as growth inhibition after 14 days by alamar blue assay. Type of assay: functional. The method, boiled down: as §1
In general terms: Alamar Blue is a resazurin reagent that responds to reducing activity.

≈ marks a conversion by molar mass, not a printed value.

Usually MIC90 stands for the lowest concentration that inhibits either 90% of growth or 90% of the strains tested, depending on the study. As for `CCOC(=O)c1nc(C)c2c(c1N)C(=O)N(Cc1ccccc1)C2=O`, the MIC90 in assay [1] is 0.019 µM (≈ 0.00645 µg/mL); in assay [2] it was above 10 µM.
In the case of `Cc1noc(-c2nc(C)c3c(c2N)C(=O)N(Cc2cccc(OC(F)(F)F)c2)C3=O)n1`, the MIC90 in assay [1] is below 0.019 µM; in assay [2], above 10 µM.
For `Cc1nc(C(=O)OC2CC2)c(N)c2c1C(=O)N(Cc1ccccc1)C2=O`, in that order: 0.039 µM (≈ 0.0137 µg/mL) and above 10 µM.
The corresponding values for `COc1cccc(CN2C(=O)c3c(C)nc(-c4nc(C)no4)c(N)c3C2=O)c1` are 0.039 µM (≈ 0.0148 µg/mL) and above 10 µM.
Turning to `CCOC(=O)c1nc(C)c2c(c1N)C(=O)N(Cc1ccccc1)C2O` (configuration not stated), the MIC90 is 0.019 µM (≈ 0.00649 µg/mL) in assay [1] and above 10 µM in assay [2].
For `Cc1noc(-c2nc(C)c3c(c2N)C(=O)N(Cc2cccc(Cl)c2)C3=O)n1`, in that order: below 0.019 µM and above 10 µM.

For the origin of these results see ChEMBL document CHEMBL3734652, “Pyrrolo[3,4-c]pyridine-1,3(2H)-diones: A Novel Antimycobacterial Class Targeting Mycobacterial Respiration” (J Med Chem, 2015).
